Measured values taken from ChEMBL document CHEMBL1137740, “Design, cytotoxic and fluorescent properties of novel N-phosphorylalkyl substituted E,E-3,5-bis(arylidene)piperid-4-ones” (Eur J Med Chem, 2009).

Assays:
[1] = Cytotoxicity against human Caov3 cells after 72 hrs by MTT assay; format: functional, cell-based; conditions: Caov-3, 72 h
Outline: (§1)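 Cells grown in RPMI-1640 with 10% FBS, 2 mM L-glutamine and gentamicin. Seeded at 1×10^4 cells/well and allowed to attach overnight at 37 °C, 5% CO2. Compounds dissolved in DMSO and diluted into FBS-free medium, tested at 5×10^-5, 10^-5, 10^-6 and 10^-7 M. After 72 h, MTT added for 3 h at 37 °C. Formazan dissolved in DMSO and OD read at 590 nm. Viability expressed versus untreated controls, triplicates. IC50 determined graphically; melphalan as positive control.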

[2] = tested on: SK-OV-3; assay: Cytotoxicity against human Scov3 cells after 72 hrs by MTT assay; format: functional, cell-based; conditions: SK-OV-3, 72 h; outline: as §1
[3] = tested on: A549; assay: Cytotoxicity against human A549 cells after 72 hrs by MTT assay; format: functional, cell-based; conditions: A549, 72 h; outline: as §1
[4] = tested on: PC-3; assay: Cytotoxicity against human PC3 cells after 72 hrs by MTT assay; format: functional, cell-based; conditions: PC-3, 72 h; outline: as §1
[5] = Cytotoxicity against human Caov3 cells at 50 uM after 72 hrs by MTT assay; format: functional; conditions: Caov-3, 72 h
[6] = tested on: SK-OV-3; assay: Cytotoxicity against human Scov3 cells at 50 uM after 72 hrs by MTT assay; format: functional; conditions: SK-OV-3, 72 h
[7] = tested on: PC-3; assay: Cytotoxicity against human PC3 cells at 50 uM after 72 hrs by MTT assay; format: functional; conditions: PC-3, 72 h
[8] = tested on: A549; assay: Cytotoxicity against human A549 cells at 50 uM after 72 hrs by MTT assay; format: functional; conditions: A549, 72 h

| SMILES | IC50 [1] | IC50 [2] | IC50 [3] | IC50 [4] | inhibition at 50 µM [5] | inhibition at 50 µM [6] | inhibition at 50 µM [7] | inhibition at 50 µM [8] |
| --- | --- | --- | --- | --- | --- | --- | --- | --- |
| O=C1/C(=C/c2ccc([N+](=O)[O-])cc2)CNC/C1=C\c1ccc([N+](=O)[O-])cc1 | 1030 nM | 2500 nM | 400 nM | 1540 nM | – | – | – | – |
| O=C1/C(=C/c2ccc(F)cc2)CNC/C1=C\c1ccc(F)cc1 | – | 6500 nM | 800 nM | 6000 nM | < 50% | – | – | – |
| CN(C)c1ccc(/C=C2\CNC/C(=C\c3ccc(N(C)C)cc3)C2=O)cc1 | – | 14000 nM | 1400 nM | 15000 nM | < 50% | – | – | – |
| CCOP(=O)(CCCN1C/C(=C\c2ccc(N(C)C)cc2)C(=O)/C(=C/c2ccc(N(C)C)cc2)C1)OCC | – | – | – | – | < 50% | < 50% | < 50% | < 50% |
| CCOP(=O)(CCCCN1C/C(=C\c2ccc(N(C)C)cc2)C(=O)/C(=C/c2ccc(N(C)C)cc2)C1)OCC | – | – | – | – | < 50% | < 50% | < 50% | < 50% |
| CCOP(=O)(CCN1C/C(=C\c2ccc(N(C)C)cc2)C(=O)/C(=C/c2ccc(N(C)C)cc2)C1)OCC | – | – | – | – | < 50% | < 50% | < 50% | < 50% |
| CCOP(=O)(CCN1C/C(=C\c2ccc([N+](=O)[O-])cc2)C(=O)/C(=C/c2ccc([N+](=O)[O-])cc2)C1)OCC | 5050 nM | 2010 nM | 1000 nM | 1320 nM | – | – | – | – |
| CCOP(=O)(CCCN1C/C(=C\c2ccc([N+](=O)[O-])cc2)C(=O)/C(=C/c2ccc([N+](=O)[O-])cc2)C1)OCC | 5620 nM | 900 nM | 7120 nM | 710 nM | – | – | – | – |
| CCOP(=O)(CN1C/C(=C\c2ccc(N(C)C)cc2)C(=O)/C(=C/c2ccc(N(C)C)cc2)C1)OCC | – | – | – | 30000 nM | < 50% | < 50% | – | < 50% |
| CCOP(=O)(CN1C/C(=C\c2ccc(F)cc2)C(=O)/C(=C/c2ccc(F)cc2)C1)OCC | 10200 nM | 2100 nM | 8050 nM | 3000 nM | – | – | – | – |
| CCOP(=O)(CN1C/C(=C\c2ccc([N+](=O)[O-])cc2)C(=O)/C(=C/c2ccc([N+](=O)[O-])cc2)C1)OCC | 5030 nM | 1520 nM | 1000 nM | 1400 nM | – | – | – | – |
| CCOP(=O)(CCCN1C/C(=C\c2ccc(F)cc2)C(=O)/C(=C/c2ccc(F)cc2)C1)OCC | 8500 nM | 2800 nM | 9070 nM | 1820 nM | – | – | – | – |
| CCOP(=O)(CCN1C/C(=C\c2ccc(F)cc2)C(=O)/C(=C/c2ccc(F)cc2)C1)OCC | 10000 nM | 1640 nM | 1020 nM | 4010 nM | – | – | – | – |
| CCOP(=O)(CCCCN1C/C(=C\c2ccc([N+](=O)[O-])cc2)C(=O)/C(=C/c2ccc([N+](=O)[O-])cc2)C1)OCC | 1010 nM | 4100 nM | 3000 nM | 1200 nM | – | – | – | – |
| N[C@@H](Cc1ccc(N(CCCl)CCCl)cc1)C(=O)O [MELPHALAN] | 20000 nM | 60000 nM | 50000 nM | 70000 nM | – | – | – | – |
